Experimental data from different studies.
Lines come from different studies, so protocols differ.
Target: Testis-specific serine/threonine-protein kinase 3 (TSSK3, Homo sapiens, UniProt Q96PN8)
One construct used (Q96PN8 1-268): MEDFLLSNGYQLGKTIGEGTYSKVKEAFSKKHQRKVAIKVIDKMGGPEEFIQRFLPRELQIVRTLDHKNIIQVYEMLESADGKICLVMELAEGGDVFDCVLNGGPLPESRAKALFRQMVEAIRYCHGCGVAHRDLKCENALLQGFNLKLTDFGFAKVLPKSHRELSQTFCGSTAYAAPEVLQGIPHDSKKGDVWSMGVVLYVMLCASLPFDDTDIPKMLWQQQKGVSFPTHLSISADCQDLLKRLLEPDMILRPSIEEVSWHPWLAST

| SMILES | assay | conditions | remaining binding [%] |
| --- | --- | --- | --- |
| O=C(Nc1ccc(Oc2ccc(F)cc2)cc1)N1CCc2ncccc2[C@H]1c1ccc(F)cc1 | cell-free assay, competition with immobilised ligand | 1 µM | 98 |
| F[C@@H]1CCN(c2nccc(-c3cnn4ncccc34)n2)C1 | binding | 1 µM | 100 |
| O=C(c1ccc(Nc2ncc(Cl)c(-c3cc4ccccc4s3)n2)cc1)N1CCC(N2CCCC2)CC1 | binding, competition with immobilised ligand | 1 µM | 85 |
| C=CC(=O)N1CCC(C(=O)NCC(=O)N2CCN(c3nc(-c4cnc(N)nc4C(F)F)nc(N4CCOCC4)n3)CC2)CC1 | binding, competition with immobilised ligand | 1 µM | 100 |
| C[C@H]1CCN(c2nccc(-c3cnn4ncccc34)n2)C1 | binding | 1 µM | 92 |
| C[C@H](c1ccc(F)cc1)N(Cc1cccc(C(=O)O)c1)C(=O)c1cnc2ccccc2c1 | cell-free assay, competition with immobilised ligand | 1 µM | 64 |
| N[C@@H]1CCN(c2nccc(-c3cnn4ncccc34)n2)C1 | binding | 1 µM | 100 |
| O=C(Nc1cnc(Oc2ccc(F)cc2)nc1)N1CCc2ncccc2[C@@H]1c1ccc(F)cc1 | cell-free assay, competition with immobilised ligand | 1 µM | 86 |
| O=C(NCCCN1CCOCC1)c1ccc(Nc2nccc(-c3cc4ccccc4s3)n2)cc1 | binding, competition with immobilised ligand | 1 µM | 79 |
| Nc1c(C(=O)NCc2ccc(C(=O)NCCCC3CCCCC3)cc2)cnn1-c1ccccc1 | cell-free assay, competition with immobilised ligand | 0.1 µM | 100 |
| CN(C)c1nccc(-c2cnn3ncccc23)n1 | binding | 1 µM | 100 |
| Cc1cnc(Nc2ccc(C(=O)N3CCC(N4CCCC4)CC3)cc2)nc1-c1cc2ccccc2s1 | binding, competition with immobilised ligand | 1 µM | 84 |
| c1cncc(-c2cccc(Nc3nccc(NC4CCCCC4)n3)c2)c1 | binding, competition with immobilised ligand | 10 µM | 86 |
| COc1cnc(Nc2cccc(S(N)(=O)=O)c2)nc1N1CCN(c2ccccc2)CC1 | binding, competition with immobilised ligand | 1 µM | 97 |
| CN(C)c1nccc(-c2cnc3ncccn23)n1 | binding | 1 µM | 90 |
| CNC(=O)[C@@H]1CC[C@@H](n2c(-c3ccc4cnccc4c3)nc3ccc(C(=O)NCc4cccc(C(N)=O)c4)cc32)C1 | binding, competition with immobilised ligand | 1 µM | 100 |
| CNC(=O)Nc1ccc2c(c1)[C@@]1(CC2)OC(=O)N(CC(=O)N(Cc2ccc(F)cc2)[C@@H](C)C(F)(F)F)C1=O | cell-free assay, competition with immobilised ligand | 1 µM | 100 |
| c1cnn2ncc(-c3ccnc(N4CCC45COC5)n3)c2c1 | binding | 1 µM | 98 |
| C[C@@]1(Cc2ccc(C#N)cc2)C(=O)N(c2cc(Cl)cc(Cl)c2)c2ncc(C(=O)NC3(c4nc(C5CCC5)no4)CC3)n21 | cell-free assay, competition with immobilised ligand | 1 µM | 100 |
| O=C(NCC1CCOCC1)c1n[nH]cc1NC(=O)c1c(F)cccc1F | binding, competition with immobilised ligand | 1 µM | 100 |
